What was measured:
Rattus norvegicus [1] = test: Antiplatelet activity in Wistar rat assessed as inhibition of ADP-induced platelet aggregation at 3 mg/kg, po measured after 2 hrs by Born's method; type: functional; design: scale not given: the % may be the effect or the level left
Procedure, shortened: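 Oral dosing at 3 mg/kg, CMC as vehicle, groups of 10 rats. At 2 h the rats were anesthetized with pentobarbital sodium and blood was drawn from the abdominal aorta. Ex vivo aggregation was induced with ADP 1.2 μM and read on an aggregometer (Born's method). Values are mean ± SD, n = 10, statistics versus vehicle.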

Rattus norvegicus [2] = test: Tmax in Sprague-Dawley rat assessed as clopidogrel thioacetate level at 24 umol/kg, po; type: ADME, organism-based; settings: in vivo
Rattus norvegicus [3] = test: Cmax in Sprague-Dawley rat assessed as clopidogrel thioacetate level at 24 umol/kg, po; type: ADME, organism-based; design: dose 24 umol/kg, route oral; settings: in vivo
Liver microsomes [4] = test: Drug metabolism in rat liver microsomes assessed as NADPH-dependent active metabolite glutathione adducts 4 formation at 20 uM after 30 mins by LC-MS/MS analysis; type: ADME, Microsome; settings: 0.5 h
Procedure, shortened: (§1)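 Pooled SD rat liver microsomes (1.0 mg/mL protein) with compound 20 μM (diluted from 10 mM DMSO stock), NADPH 1.0 mM and glutathione 10 mM in 100 mM potassium phosphate pH 7.4. Incubated 30 min at 37 °C; controls lacked NADPH. Quenched with ice-cold 10% TCA and centrifuged. Supernatant analysed by LC-MS/MS (phenyl column, positive ESI), monitoring AMGS adducts at m/z 661 (SIM).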

Liver microsomes [5] = test: Drug metabolism in rat liver microsomes assessed as NADPH-dependent active metabolite glutathione adducts 2 formation at 20 uM after 30 mins by LC-MS/MS analysis; type: ADME, Microsome; settings: 0.5 h; procedure, shortened: as §1
Liver microsomes [6] = test: Drug metabolism in rat liver microsomes assessed as NADPH-dependent active metabolite glutathione adducts 3 formation at 20 uM after 30 mins by LC-MS/MS analysis; type: ADME, Microsome; settings: 0.5 h; procedure, shortened: as §1
Liver microsomes [7] = test: Drug metabolism in rat liver microsomes assessed as NADPH-dependent active metabolite glutathione adducts 1 formation at 20 uM after 30 mins by LC-MS/MS analysis; type: ADME, Microsome; settings: 0.5 h; procedure, shortened: as §1
Liver microsomes [8] = test: Drug metabolism in rat liver microsomes assessed as NADPH-dependent active metabolite glutathione adducts formation at 20 uM after 30 mins by LC-MS/MS analysis in presence of NADPH and GSH; type: ADME, Microsome; settings: 0.5 h; procedure, shortened: as §1
Rattus norvegicus [9] = test: Half life in Sprague-Dawley rat assessed as clopidogrel thioacetate level at 24 umol/kg, po; type: ADME, organism-based; settings: in vivo
Rattus norvegicus [10] = test: AUC (0 to infinity) in Sprague-Dawley rat […] at 24 umol/kg, po; type: ADME, organism-based, Plasma; design: dose 24 umol/kg, route oral, time infinity; settings: in vivo
[11] = Toxicity in beagle dog assessed as maximum tolerated dose; type: organism-based, Canis lupus familiaris; settings: in vivo
Procedure, shortened: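 Single-dose oral study in beagle dogs, run in a GLP laboratory. Both the no-observed-adverse-effect level and the maximal tolerated dose were determined.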

Mus musculus [12] = test: Toxicity in mouse assessed as mortality at 5000 mg/kg, po measured after 14 days; type: organism-based; design: dose 5000 mg/kg, route oral; settings: in vivo, 336 h
Procedure, shortened: (§2)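 Single-dose study in a GLP laboratory. Deaths were recorded, and the liver and other organs were assessed for injury or adverse effects.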

Mus musculus [13] = test: Toxicity in mouse assessed as liver injury at 5000 mg/kg, po measured after 14 days; type: organism-based; design: dose 5000 mg/kg, route oral; settings: in vivo, 336 h; procedure, shortened: as §2
Mus musculus [14] = test: Toxicity in mouse assessed as tissue injury at 5000 mg/kg, po measured after 14 days; type: organism-based; design: dose 5000 mg/kg, route oral; settings: in vivo, 336 h; procedure, shortened: as §2
[15] = Toxicity in beagle dog assessed as no-observed adverse effect level; type: organism-based, Canis lupus familiaris; settings: in vivo

With `CCCC(=O)Oc1cc2c(s1)CCN([C@H](C(=O)OC)c1ccccc1Cl)C2` the Activity (Rattus norvegicus [1]) was 52.8%.
In the case of `COC(=O)[C@H](c1ccccc1Cl)N1CCc2sc(OC(=O)c3ccccc3OC(C)=O)cc2C1`, the Activity (Rattus norvegicus [1]) is reported as 77.9%.
Compound `COC(=O)[C@H](c1ccccc1Cl)N1CCc2sc(OC(=O)c3ccc([N+](=O)[O-])cc3)cc2C1` has an Activity (Rattus norvegicus [1]) of 75.6%.
In the case of `COC(=O)[C@H](c1ccccc1F)N1CCc2sc(OC(C)=O)cc2C1`, the Activity (Rattus norvegicus [1]) is reported as 62.9%.
With `COC(=O)[C@H](c1ccccc1Cl)N1CCc2sc(OC(=O)Cc3ccccc3)cc2C1` the Activity (Rattus norvegicus [1]) was 53.8%.
`COC(=O)[C@H](c1ccccc1Cl)N1CCc2sc(OC(=O)c3ccc(OC)cc3)cc2C1` gave an Activity (Rattus norvegicus [1]) of 82.6%.
For `COC(=O)C(c1ccccc1Cl)N1CCc2sc(OC(C)=O)cc2C1` (racemic), the Activity (Rattus norvegicus [1]) was 63.7%.
Compound `CCOC(=O)Oc1cc2c(s1)CCN([C@H](C(=O)OC)c1ccccc1Cl)C2` has an Activity (Rattus norvegicus [1]) of 53%.
With `COC(=O)[C@H](c1ccccc1Cl)N1CCc2sccc2C1` [CLOPIDOGREL] the Tmax (Rattus norvegicus [2]) was 0.583 h, the Cmax (Rattus norvegicus [3]) was 6.93 ng/mL and the Drug metabolism (Liver microsomes [4]) was “Active”. The Drug metabolism (Liver microsomes [5]) was “Active”, the Drug metabolism (Liver microsomes [6]) was “Active” and the Drug metabolism (Liver microsomes [7]) was “Active”. For the same compound, the Drug metabolism (Liver microsomes [8]) was “Active”, the t1/2 (Rattus norvegicus [9]) was 2.48 h and the AUC (Rattus norvegicus [10]) was 32.2 ng·h/mL.
`COC(=O)[C@H](c1ccccc1)N1CCc2sc(OC(C)=O)cc2C1` gave an Activity (Rattus norvegicus [1]) of 81.1%.
With `COC(=O)[C@H](c1ccccc1Cl)N1CCc2sc(OC(=O)N(C)C)cc2C1` the Activity (Rattus norvegicus [1]) was 67.7%.
`COC(=O)Oc1cc2c(s1)CCN([C@H](C(=O)OC)c1ccccc1Cl)C2` showed an Activity (Rattus norvegicus [1]) of 38.6%.
Compound `CC(=O)Oc1cc2c(s1)CCN(C(C(=O)C1CC1)c1ccccc1F)C2` (stereo not given) [PRASUGREL] has an Activity (Rattus norvegicus [1]) of 32.1%.
In the case of `CCC(C)(C)C(=O)Oc1cc2c(s1)CCN([C@H](C(=O)OC)c1ccccc1Cl)C2`, the Activity (Rattus norvegicus [1]) is reported as 70%.
In the case of `COC(=O)[C@H](c1ccccc1Cl)N1CCc2sc(OC(=O)COc3ccccc3)cc2C1`, the Activity (Rattus norvegicus [1]) is reported as 75.4%.
`COC(=O)[C@H](c1ccccc1Cl)N1CCc2sccc2C1.O=S(=O)(O)O` [CLOPIDOGREL BISULFATE] gave an Activity (Rattus norvegicus [1]) of 73.7%.
With `COC(=O)[C@H](c1ccccc1Cl)N1CCc2sc(OC(=O)OCC(C)C)cc2C1` the Activity (Rattus norvegicus [1]) was 65.6%.
`COC(=O)[C@@H](c1ccccc1Cl)N1CCc2sc(OC(C)=O)cc2C1` showed an Activity (Rattus norvegicus [1]) of 68.4%.
With `COC(=O)[C@H](c1ccccc1Cl)N1CCc2sc(OC(=O)C(C)(C)C)cc2C1` the Activity (Rattus norvegicus [1]) was 63.4%.
With `COC(=O)[C@H](c1ccccc1Cl)N1CCc2sc(OC(=O)/C=C/c3ccccc3)cc2C1` the Activity (Rattus norvegicus [1]) was 84.7%.
`COC(=O)[C@H](c1ccccc1Cl)N1CCc2sc(OC(=O)OCc3ccccc3)cc2C1` showed an Activity (Rattus norvegicus [1]) of 72.2%.
For `COC(=O)[C@H](c1ccccc1Cl)N1CCc2sc(OC(=O)N3CCCC3)cc2C1`, the Activity (Rattus norvegicus [1]) was 80.9%.
For `COC(=O)[C@H](c1ccccc1Cl)N1CCc2sc(OC(=O)c3cccnc3)cc2C1`, the Activity (Rattus norvegicus [1]) was 45.1%.
With `COC(=O)[C@H](c1ccccc1Cl)N1CCc2sc(OC(=O)OC(C)C)cc2C1` the Activity (Rattus norvegicus [1]) was 50.2%.
With `COC(=O)[C@H](c1ccccc1Cl)N1CCc2sc(OC(=O)c3ccccc3)cc2C1` the Activity (Rattus norvegicus [1]) was 60.1%.
`CCC(=O)Oc1cc2c(s1)CCN([C@H](C(=O)OC)c1ccccc1Cl)C2` gave an Activity (Rattus norvegicus [1]) of 46.7%.
In the case of `COC(=O)[C@H](c1ccccc1Cl)N1CCc2sc(OC(C)=O)cc2C1` [SUMECIGREL], the MTD [11] is reported as greater than 2000 mg/kg, the Tmax (Rattus norvegicus [2]) is reported as 1.17 h and the Cmax (Rattus norvegicus [3]) is reported as 67.2 ng/mL. The Drug metabolism (Liver microsomes [4]) was “Active”, the Drug metabolism (Liver microsomes [5]) was “Active” and the Drug metabolism (Liver microsomes [6]) was “Active”. For the same compound, the Drug metabolism (Liver microsomes [7]) was “Active”, the Drug metabolism (Liver microsomes [8]) was “Active” and the Activity (Rattus norvegicus [1]) was 34.6%. For the same compound, the t1/2 (Rattus norvegicus [9]) was 2.19 h, the AUC (Rattus norvegicus [10]) was 211 ng·h/mL and the Activity (Mus musculus [12]) was “Non-toxic”. For the same compound, the Activity (Mus musculus [13]) was “Toxic”, the Activity (Mus musculus [14]) was “Non-toxic” and the NOAEL [15] was 300 mg/kg.
With `COC(=O)[C@H](c1ccccc1Cl)N1CCC2SC(=O)C=C2C1` (stereo not given in full) [CLOPIDOGREL THIOLACTONE] the Activity (Rattus norvegicus [1]) was 48.6%.

Source: ChEMBL document CHEMBL2040847, “Overcoming clopidogrel resistance: discovery of vicagrel as a highly potent and orally bioavailable antiplatelet agent” (J Med Chem, 2012)
